Only some compounds are listed: those with a hit (about 2.3% of all), similar ones and a draw of the others.
TRPC4 block: inhibitors of mouse TRPC4 channel, primary screen, Fluo4 calcium, HEK293 TRPC4beta/mu-opioid cells | Short transient receptor potential channel 4 (Mus musculus), Q9QUQ5 | DAMGO-evoked Fluo4 calcium flux; stronger effect = lower value | B-score at 10 µM | 0.39% of 300,000 active | AID 2247, 2010;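 active = B-score over 3 SD under the library average, no early fluorescence shift, positive overall ratio signal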
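Assay system: HEK293 cells with stable TRPC4beta plus mu-opioid receptor expression; Probe or stimulus: DAMGO in two steps, submaximal then maximal; Dosing: single-point compound dosing; Measured by: Fluo4 calcium-dye fluorescence, kinetic read; Read-out basis: B score from integrated Fluo4 fluorescence ratio.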
TRPC4 PAM: positive allosteric modulators of TRPC4, primary screen, cell-based, mouse TRPC4beta, HEK293 mu-opioid, Fluo-4 calcium. Short transient receptor potential channel 4 (Mus musculus), Q9QUQ5. DAMGO EC20, Fluo-4 Ca2+ flux; stronger effect = higher value. B-score at 10 µM. 0.42% of 310,000 active;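 active = B-score of calcium response area above 5 SD of library B-scores, with initial fluorescence ratio within 5 SD of library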
TRPC6 inhibitor: mouse TRPC6 channel inhibitors, primary screen, cell-based, HEK293, membrane potential dye. B-score at 10 µM. Short transient receptor potential channel 6 (Mus musculus), Q61143. ACh-evoked depolarization; stronger effect = lower value. AID 2553, 2010. 1.1% of 310,000 active;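 active = B-score under library mean minus 3 SD, initial fluorescence not abnormally high, positive integrated signal ratio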;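 note: B-score derived from integrated fluorescence ratio over the kinetic read; more negative B-score means stronger inhibition of depolarization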
TRPC6 activator: mouse TRPC6 channel activators, primary screen, cell-based, HEK293, membrane potential dye; Short transient receptor potential channel 6 (Mus musculus), Q61143; B-score at 10 µM; 0.13% of 310,000 active; HEK293-TRPC6 membrane potential dye fluorescence; stronger effect = higher value;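 active = B-score of the integrated fluorescence ratio above library mean plus 3 SD, and starting fluorescence ratio within library mean plus 5 SD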;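 note: higher score means more depolarization so channel activation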
TRPC4 act: activators of mouse TRPC4 channel, primary screen, Fluo4 calcium, HEK293 TRPC4beta/mu-opioid cells; Short transient receptor potential channel 4 (Mus musculus), Q9QUQ5; Fluo4 calcium fluorescence; stronger effect = higher value; B-score at 10 µM; 0.49% of 310,000 active; AID 2237, 2010;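 active = B-score above 5 SD of library B-scores, and initial fluorescence ratio not above library mean plus 5 SD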;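 note: positive B-score marks a calcium rise read as TRPC4 activation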
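Material: HEK293 stable line with TRPC4beta plus mu-opioid receptor; technique: Fluo4 calcium-sensitive dye fluorescence, kinetic, 1 Hz baseline; timing: Fluo4 dye loading 45 min at room temperature, 110 s recording; controls: assay buffer as low control, maximal DAMGO as high control; read-out: integrated baseline-normalised fluorescence ratio, converted to per-well B score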
HEK293 MPD ctr: parental HEK293 membrane potential modulation, confirmation, counter-screen for TRPC6 modulator project, cell-based. membrane potential dye fluorescence. shares compounds with TRPC6 inhibitor. membrane potential signal change, % at 10 µM. 51% of 2,400 active. AID 488924, 2010;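 active = membrane potential signal moves up or down beyond 5 SD from buffer-only wells, on both duplicate plates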
HEK293 MPD ctr 2: parental HEK293 nonspecific activity of TRPC6 modulators, second screen; membrane potential dye fluorescence; after compound, maximal acetylcholine stimulation; 14% of 2,400 active; AID 488926; inhibition, % at 10 µM; shares compounds with TRPC6 inhibitor;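 active = membrane potential signal drops by more than 5 SD from the mean control signal, in both duplicate plates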
TRPC4 ctr mod: TRPC4 modulation by TRPC6 hit compounds, confirmation, selectivity assay for TRPC6 modulator project, cell-based, HEK293 TRPC4/mu-opioid, membrane potential dye, mouse; shares compounds with TRPC6 inhibitor; membrane potential fluorescence; percent change from control (negative = decrease, positive = increase), % at 10 µM; 69% of 2,400 active; AID 488927, 2010;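 active = membrane potential signal moved up or down beyond 5 SD of buffer control wells, in both duplicate plates, actives on both sides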
TRPC4/MOR inh 2: second selectivity test of TRPC6 modulators against mouse TRPC4. HEK293 TRPC4/mu-opioid, membrane potential dye fluorescence; stimulated with maximal-effect DAMGO. inhibition, % at 10 µM. AID 488928. 55% of 2,400 active. shares compounds with TRPC6 inhibitor;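 active = drop in membrane potential signal beyond 5 SD of the control wells in both duplicate plates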;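 note: TRPC4 counter screen for TRPC6 hits run under conditions tuned for TRPC6 not TRPC4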
TRPC6 inh conf: mouse TRPC6 channel inhibitors, confirmation, HEK293 cells, membrane potential dye, duplicate; shares compounds with TRPC6 inhibitor; ACh-evoked depolarization; inhibition, % at 10 µM; 43% of 3,300 active; AID 488960, 2010;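 active = fluorescence ratio falls more than 5 SD below the full-stimulation control mean, in both duplicate runs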;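 note: integrated fluorescence ratio of peak minus minimum over baseline after agonist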
TRPC6 act confirm: mouse TRPC6 channel activators, confirmation, HEK293 cells, membrane potential dye, duplicate | shares compounds with TRPC6 inhibitor | activation, % at 10 µM | HEK293-TRPC6 membrane potential dye fluorescence, FDSS | 11% of 2,800 active;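 active = ratio signal rise beyond 5 SD above unstimulated control wells' mean, seen in both duplicate runs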
Large screens that a line does not name were inactive (follow-up assays come after a bar, where shown).

CC(O)CSc1nc2c(c(=O)[nH]c(=O)n2C)n1CC(O)COc1ccccc1 (stereo not drawn)	none
O=C(CCN1C(=O)COc2ccccc21)NCCCN1CCCC1	none
CN1CCN(c2ccccc2NC(=O)c2ccc(N3CCCC3)c([N+](=O)[O-])c2)CC1	TRPC6 inhibitor -11 | HEK293 MPD ctr -108% | HEK293 MPD ctr 2 inactive | TRPC4 ctr mod -30% | TRPC4/MOR inh 2 82% | TRPC6 inh conf 58% | TRPC6 act confirm inactive
CCNC(=S)N(CCc1c(C)[nH]c2ccc(Cl)cc12)Cc1cccnc1	TRPC6 inhibitor -5.8 | HEK293 MPD ctr inactive | HEK293 MPD ctr 2 inactive | TRPC4 ctr mod inactive | TRPC4/MOR inh 2 inactive | TRPC6 inh conf inactive | TRPC6 act confirm inactive
O=[N+]([O-])c1ccc(Cl)c(-c2ccc(/C=N/n3cnnc3)o2)c1	TRPC6 inhibitor -7.31 | HEK293 MPD ctr -154.5% | HEK293 MPD ctr 2 inactive | TRPC4 ctr mod -30.0% | TRPC4/MOR inh 2 inactive | TRPC6 inh conf inactive | TRPC6 act confirm inactive
CCOc1ccccc1-n1ccn(CC(=O)Nc2ccc(Br)cc2F)c(=O)c1=O	none
COc1ccc(C)c2sc(N(CCN(C)C)C(=O)c3cccc(N4C(=O)CCC4=O)c3)nc12	TRPC6 inhibitor -6.4, TRPC4 act 68 | HEK293 MPD ctr inactive | HEK293 MPD ctr 2 inactive | TRPC4 ctr mod -18% | TRPC4/MOR inh 2 44% | TRPC6 inh conf inactive | TRPC6 act confirm inactive
CCOC(=O)C1(CC2CCCCO2)CCN(Cc2nccn2-c2cccc(C)c2)CC1 (stereo not drawn)	none
C=C(C)CCOC(=O)C(CC(=O)O)NCc1ccco1 (stereo not drawn)	none
CN1CCN(c2ncnc3sc(-c4ccccc4)cc23)CC1	TRPC6 inhibitor -6.2 | HEK293 MPD ctr inactive | HEK293 MPD ctr 2 inactive | TRPC4 ctr mod inactive | TRPC4/MOR inh 2 38% | TRPC6 inh conf inactive | TRPC6 act confirm inactive
CCOC(=O)c1ccc(NC(=S)N2CCCC(C)C2)cc1 (stereo not drawn)	TRPC6 inhibitor -5 | HEK293 MPD ctr inactive | HEK293 MPD ctr 2 inactive | TRPC4 ctr mod inactive | TRPC4/MOR inh 2 inactive | TRPC6 inh conf inactive | TRPC6 act confirm inactive
COc1ccc2[nH]c(=O)c(CN(C(=O)c3ccco3)C3CCCCC3)cc2c1	TRPC4 PAM 10
Cc1cc(C(=O)CCl)c(C)n1-c1c(C)n(C)n(-c2ccccc2)c1=O	none
O=C(O)/C=C\C(=O)Nc1ccc(N2CCN(c3ccc(Cl)cc3)CC2)cc1	none
CSCC(C)N1CCC(CO)(CCc2ccccc2)CC1 (stereo not drawn)	none
COC(=O)C1=C(N)Oc2cc(C)[nH]c(=O)c2C1c1ccccc1OC (stereo not drawn)	none
CC(=NCCCn1ccnc1)c1c(C)[nH]n(-c2ccc([N+](=O)[O-])cc2)c1=O	TRPC6 inhibitor -5.5 | HEK293 MPD ctr -208% | HEK293 MPD ctr 2 inactive | TRPC4 ctr mod -42% | TRPC4/MOR inh 2 37% | TRPC6 inh conf inactive | TRPC6 act confirm inactive
N=c1c(C(=O)NCc2ccc(F)cc2)cc2c(=O)n3ccccc3nc2n1CC1CCCO1 (stereo not drawn)	TRPC6 inhibitor -6.7 | HEK293 MPD ctr inactive | HEK293 MPD ctr 2 inactive | TRPC4 ctr mod -38% | TRPC4/MOR inh 2 54% | TRPC6 inh conf 59% | TRPC6 act confirm inactive
Cc1c(C)n(Cc2ccccc2)c2ccc(C(=O)OCCN(C)C)cc12	TRPC6 inhibitor -6 | HEK293 MPD ctr inactive | HEK293 MPD ctr 2 inactive | TRPC4 ctr mod inactive | TRPC4/MOR inh 2 72% | TRPC6 inh conf 56% | TRPC6 act confirm inactive
Cc1cc(N2CCN(C)CC2)nc2ccc(NC(=O)c3ccccc3F)cc12	none
O=C(O)C(Cc1ccccc1)N1C(=O)/C(=C/c2ccccc2)SC1=S (stereo not drawn)	none
CCOC(=O)CSc1nc(C(C)C)nc2sc(C)c(C)c12	none
COc1ccc(C(CNC(=O)c2ccc(S(=O)(=O)N(C)C)cc2)N(C)C)cc1 (stereo not drawn)	TRPC4 act 242
CCCNC(=S)N1CCN(C(c2ccccc2)c2ccccc2)CC1	none
CCOC(=O)c1ccc(NC(=O)CCC2COc3ccccc3O2)cc1 (stereo not drawn)	TRPC6 activator 20.1 | HEK293 MPD ctr inactive | HEK293 MPD ctr 2 inactive | TRPC4 ctr mod inactive | TRPC4/MOR inh 2 inactive | TRPC6 act confirm 135.5%
CCCCOc1ccc(C(=O)OC2CC(C)N(C)CC2C)cc1 (stereo not drawn)	TRPC6 activator 15 | HEK293 MPD ctr 253% | HEK293 MPD ctr 2 inactive | TRPC4 ctr mod 50% | TRPC4/MOR inh 2 48% | TRPC6 inh conf inactive | TRPC6 act confirm 120%
CCOC(=O)c1cc2c(=O)n3ccccc3nc2n(CCCOC)c1=NC(=O)C(C)(C)C	TRPC6 inhibitor -5.9 | HEK293 MPD ctr -195% | HEK293 MPD ctr 2 inactive | TRPC4 ctr mod -27% | TRPC4/MOR inh 2 56% | TRPC6 inh conf 50% | TRPC6 act confirm inactive
COC(=O)C1=C(CCc2ccccc2)NC(=O)NC1c1ccc(C#N)cc1 (stereo not drawn)	none
O=C(O)[C@H]1CCCC[C@H]1C(=O)Nc1ccc(S(=O)(=O)N2CCOCC2)cc1	none
